High-throughput results from PubChem.
HEK293 NFkB inh = lowers PMA/ionomycin-induced NF-kB signal in HEK293 cells; HEK-293 NF-kB luciferase reporter, luminescence; inhibition, % at 3 µM; actives 0.21% (n = 62,000);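 active = inhibition above the mean of all tested compounds plus 3 SD, cut at about 40% in these data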;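 also: 0% = stimulated DMSO wells and 100% = 10 µM reference inhibitor 5653914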
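System: NF-kB luciferase reporter HEK-293 cells | Replication: Single test | Control set: DMSO vs reference inhibitor | Evaluation: % inhibition | Schedule: 1 h pretreatment, 16 h stimulation, 37 °C | Probe or stimulus: PMA with ionomycin | Compound dosing: One dose, 3 µM | Detection: Luciferase luminescence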
5-HT1A blocker = antagonists of human 5-HT1a serotonin receptor; P08908; inhibition, % at 10 µM; actives 0.68% (n = 62,000); CHO 5-HT1a Ga15 NFAT-bla reporter, antagonist mode;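 active = inhibition above the mean of all tested compounds plus 3 SD, cut at about 43% in these data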;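 also: receptor stimulated by 5-CT agonist at 100 nM near EC80; beta-lactamase reporter measured by ratiometric fluorescence of a cleavable substrate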
HTR1E antagonist = blocks the human 5-HT1E serotonin receptor; P28566; CHO 5-HT1E Ga15 NFAT-bla reporter, FRET, antagonist; inhibition, % at 6 µM; actives 0.99% (n = 65,000);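 active = inhibition above a set limit, the mean inhibition across every tested compound plus 3 SD, cut at about 29% in these data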;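 also: signal is the 460 over 535 nm emission ratio of beta-lactamase substrate; 0% = agonist plus DMSO wells and 100% = wells without agonist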
Target sequence (P28566 whole entry, looked up): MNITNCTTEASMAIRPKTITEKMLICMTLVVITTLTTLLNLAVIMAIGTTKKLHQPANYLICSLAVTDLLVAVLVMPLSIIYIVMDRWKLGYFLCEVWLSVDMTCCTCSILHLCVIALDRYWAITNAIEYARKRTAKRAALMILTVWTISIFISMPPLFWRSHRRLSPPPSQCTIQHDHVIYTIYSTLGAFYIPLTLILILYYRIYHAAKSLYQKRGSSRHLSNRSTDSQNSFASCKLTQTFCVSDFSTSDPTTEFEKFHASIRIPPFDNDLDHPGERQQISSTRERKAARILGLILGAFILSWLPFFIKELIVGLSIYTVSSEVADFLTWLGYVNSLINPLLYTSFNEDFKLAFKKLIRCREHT
HTR1E agonist = 5-HT1E (human) receptor agonism. P28566. CHO 5-HT1E Ga15 NFAT-bla reporter, FRET; 0% DMSO wells, 100% control agonist wells. activation, % at 6 µM. actives 0.69% (n = 65,000). AID 574;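 active = activation above a set limit, the screen-wide mean activation plus 3 SD, cut at about 8.5% in these data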;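 also: 100% = positive control agonist at 1 µM giving full maximal response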
5HT1a ag = activates the human 5-HT1a serotonin receptor. actives 0.56% (n = 65,000). AID 567. activation, % at 10 µM. P08908. CHO 5-HT1a Ga15 NFAT-bla reporter, FRET ratio; 0% basal, 100% maximal reference agonist;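 active = activation above the screen-wide mean activation plus 3 SD, cut at about 19% in these data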;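 also: 0% = DMSO wells and 100% = 5-CT at EC100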
Jurkat tox 60K = cytotoxicity toward Jurkat cells; actives 1.2% (n = 56,000); inhibition, % at 4 µM; Jurkat E6.1 viability, ATP luminescence, 48 h;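 active = inhibition above the mean inhibition of all tested compounds plus 3 SD, cut at about 28% in these data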
An asterisk follows results filed as active; x = not tested or not shown. Compounds with a hit are over-represented: about 3.3% of the library has one in this group of screens.

SMILES | HEK293 NFkB inh | 5-HT1A blocker | HTR1E antagonist | HTR1E agonist | 5HT1a ag | Jurkat tox 60K
COc1cc2c(C(=O)NCCCN3CCN(c4cccc(Cl)c4)CC3)cn(C)c(=O)c2cc1OC | 32 | 5 | 12 | 16* | 12 | x
COc1ccc(-c2nc(CS(=O)CC(=O)NCc3ccco3)c(C)o2)cc1OC (configuration not stated) | -3 | 6 | 29* | 0 | 0 | 0
COc1cc(C2=NOC(C(=O)NCc3ccco3)C2)cc(OC)c1OC (configuration not stated) | 33 | 10 | 12 | 0 | 0 | 73*
O=C(Oc1c(CN2CCOCC2)cc(Cl)c2cccnc12)c1ccc(F)cc1 | -2 | 17 | 37* | 2 | -1 | 23
COc1ccc(C(=O)COC(=O)CCN=C2NS(=O)(=O)c3ccccc32)cc1OC | 8 | 3 | 14 | 20* | 0 | -8
NC(=O)C1CCN(S(=O)(=O)c2cccc(S(=O)(=O)N3CCCCC3)c2)CC1 | 8 | -17 | 0 | -1 | -2 | 8
Cc1ccc(NC(=O)CSC2=C(C#N)C(c3ccco3)C3=C(CC(C)(C)CC3=O)N2)cc1 (configuration not stated) | 7 | 14 | 23 | 0 | -1 | -8
CC(C)(C)NC(=O)CSc1nccn1Cc1ccccc1 | 5 | -10 | -3 | 0 | -2 | -14
CCOc1ccc2[nH]c(=O)c(CN(CC3CCCN3CC)C(=O)NCc3ccccc3)cc2c1 (configuration not stated) | 4 | 14 | 9 | 0 | -1 | -3
CCOC(=O)N1CCC(NC(=O)c2cc3c(-c4ccc(OC)c(OC)c4)nn(C)c3s2)CC1 | 24 | 15 | 29* | 0 | 0 | 5
CSc1nc(-c2ccco2)nn1S(C)(=O)=O | 12 | -12 | -2 | -1 | -5 | -1
N#Cc1c(-c2ccco2)cc(-c2ccccn2)nc1N | -9 | 3 | -2 | 0 | 2 | 1
C=CCS/C(=N\n1cnc2ccccc2c1=O)N1CCCCC1 | -2 | 1 | 2 | 0 | 99* | 1
Oc1c(CN2CCCCC2)cc(COCc2ccccc2)c2cccnc12 | 32 | 30 | 48* | 2 | -2 | 34*
COc1ccccc1-c1nnc2sc(-c3ccc(N(C)C)cc3)nn12 | 55* | 68* | 86* | 1 | -4 | 99*
Fc1ccc2[nH]c3c(N4CCN(C5CCCCC5)CC4)ncnc3c2c1 | x | x | -13 | 0 | 2 | x
O=C(NCCSc1c[nH]c2ccccc12)c1ccc(Br)o1 | 13 | -4 | -1 | 1 | 0 | 38*
Cc1cccc(N2CCN(C(=O)Cc3c(C(=O)O)[nH]c4ccc(Cl)cc34)CC2)c1C | 11 | -4 | -5 | 60* | -3 | 6
CCOc1cccc(N2C(=O)CC(NCc3ccc(S(N)(=O)=O)cc3)C2=O)c1 (configuration not stated) | -9 | 1 | -9 | 0 | -4 | -2
COC(=O)C1CCN(C(=O)COC(=O)CC(NC(N)=O)c2ccc(Cl)cc2)CC1 (configuration not stated) | 1 | 4 | -7 | 0 | -3 | -6
CNC(=O)CN(C1CCCCC1)S(=O)(=O)c1ccc(F)cc1 | 2 | 4 | -3 | 1 | 42* | -1
O=C(c1ccccc1-c1ccccc1)N1CCN(c2ccccn2)CC1 | 25 | 25 | 8 | -1 | -1 | 84*
COc1ccccc1N1CCN(C(=O)C(F)F)CC1 | 9 | 3 | 20 | 2 | 5 | 6
CCOC(=O)Nc1c(C(=O)OC)[nH]c2cc(OC)ccc12 | 20 | 31 | 9 | 0 | -2 | 43*
N#Cc1nc(-c2cccs2)oc1NCCc1ccccc1 | x | x | 36* | -1 | 4 | x
SMILES | HEK293 NFkB inh | 5-HT1A blocker | HTR1E antagonist | HTR1E agonist | 5HT1a ag | Jurkat tox 60K
CCSc1nnc(NC(=O)c2cnccn2)s1 | 11 | -7 | -3 | 0 | -1 | -1
Cn1c(=O)[nH]c(=O)c2[nH]c(CN3CCN(C(=O)c4ccco4)CC3)nc21 | 8 | 3 | -7 | 0 | -3 | 5
CCN(CC)S(=O)(=O)c1ccc(-c2nnc(SCc3nnc(-c4ccccc4)o3)o2)cc1 | 0 | 0 | 7 | 0 | -1 | 1
CCN(CC)CCOC(=O)c1cccc(Br)c1 | 19 | 14 | 1 | 11* | 0 | 1
NC(=O)NC(=O)CSc1cccc(C(F)(F)F)c1 | 8 | -2 | -3 | 0 | -3 | 4
Nc1cccc2cnccc12 | 9 | 30 | 33* | 0 | -2 | 11
CC(=O)NCc1ccc(-c2csc(N)n2)s1 | 2 | -12 | -9 | 14* | -3 | -3
CCn1ncc(C2=NOC(C(=O)NCc3ccc(Cl)cc3)C2)c1C (configuration not stated) | 21 | 42 | 58* | -1 | -5 | 92*
CCOC(=O)CSc1nc2ccccc2c(=O)n1Cc1ccco1 | 11 | 1 | 12 | 0 | 0 | -2
CCC(C)NS(=O)(=O)c1ccc(S(=O)(=O)Nc2cc3c(cc2C(C)=O)OCO3)cc1 (configuration not stated) | 9 | 15 | 11 | -1 | -1 | -3
O=C(NC1CCCCC1)c1nc2c(nnn2Cc2ccccc2Cl)c(=O)[nH]1 | 7 | 2 | -1 | 1 | 1 | -4
COc1ccccc1CNc1ccc(N2CCOCC2)c(C(=O)O)c1 | 18 | -7 | -11 | 0 | -1 | 8
COc1ccccc1N1CCN(C(=O)C2CC=CCC2C(=O)O)CC1 (configuration not stated) | 21 | 27 | -2 | 49* | 7 | -2
Cc1cc(NC(=O)COC(=O)c2ccc(S(=O)(=O)N3CCCc4ccccc43)cc2)no1 | 29 | 11 | 32* | -1 | -4 | 64*
CCn1ncc(C2=NOC(C(=O)Nc3cccnc3)C2)c1C (configuration not stated) | 4 | 2 | -9 | -2 | -2 | -1
COc1cc(NS(=O)(=O)c2ccc(OC)c(C)c2C)c(OC)cc1Cl | 27 | 36 | 17 | 0 | -3 | 79*
Cc1conc1NC(c1cccs1)c1ccc2cccnc2c1O (configuration not stated) | 2 | 25 | 19 | -1 | -3 | 30*
CC1CC(C)CN(S(=O)(=O)c2ccc(C(=O)NCCCn3ccnc3)cc2)C1 (configuration not stated) | -30 | -3 | 2 | -1 | -3 | 101*
O/N=C1\CC/C(=N\O)c2nn(-c3ccccc3Cl)nc21 | 11 | 10 | -4 | 0 | -5 | -3
CC1CCCCC1NS(=O)(=O)c1ccc(S(=O)(=O)NCc2ccncc2)cc1 (configuration not stated) | 14 | 10 | 18 | 0 | 2 | 92*
CCOC(=O)N1CCN(C(=O)c2ccc3c(=O)n(Cc4ccccc4)c(=S)[nH]c3c2)CC1 | 9 | 8 | 7 | 0 | 2 | 2
Cc1ccc2c(c1)C1OCCC1C1N2C(=O)C2C(C(=O)O)C3C=CC21O3 (configuration not stated) | -3 | 6 | -1 | 0 | 21* | -4
O=C(Cn1cc2c(n1)CCCC2)NC1CCCCCC1 | -2 | 2 | 8 | 0 | -2 | 1
